Test results: ChEMBL document CHEMBL1629486, “Antimicrobial, antitumor and 5α-reductase inhibitor activities of some hydrazonoyl substituted pyrimidinones” (Eur J Med Chem, 2010)

Legend:
Staphylococcus aureus = assay: Antimicrobial activity against Staphylococcus aureus at 1 to 5 ug/ml by agar well diffusion method; format: functional
Summary of the method: (§1)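 Agar well diffusion against bacteria and fungi. Inhibition zone is scored beyond the control: ++ 0.6–1.0 cm, + 0.1–0.5 cm, 0 no inhibition.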

Bacillus subtilis = assay: Antimicrobial activity against Bacillus subtilis at 1 to 5 ug/ml by agar well diffusion method; format: functional; summary of the method: as §1
Escherichia coli = assay: Antimicrobial activity against Escherichia coli at 1 to 5 ug/ml by agar well diffusion method; format: functional; summary of the method: as §1
Pseudomonas aeruginosa = assay: Antimicrobial activity against Pseudomonas aeruginosa at 1 to 5 ug/ml by agar well diffusion method; format: functional; summary of the method: as §1
Candida albicans = assay: Antimicrobial activity against Candida albicans at 1 to 5 ug/ml by agar well diffusion method; format: functional; summary of the method: as §1
[1] = system: Syncephalastrum racemosum; assay: Antimicrobial activity against Syncephalastrum racemosum at 1 to 5 ug/ml by agar well diffusion method; format: functional; summary of the method: as §1
Rattus norvegicus [2] = assay: Effect on circulating testosterone and dihydrotestosterone level in sc dosed Sprague-Dawley rat by radioimmunoassay; format: functional
Summary of the method: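 Rats were given a range of doses of the 5α-reductase inhibitors. Serum testosterone and DHT were measured by radioimmunoassay with specific antisera, without prior chromatography. Serum (0.5 mL) was extracted with 2 mL peroxide-free diethyl ether by shaking for 60 s. Levels were compared with vehicle-treated controls, and ED50 was derived.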

Aspergillus fumigatus = assay: Antimicrobial activity against Aspergillus fumigatus at 1 to 5 ug/ml by agar well diffusion method; format: functional; summary of the method: as §1
Rattus norvegicus [3] = species on record: Rattus norvegicus; assay: Acute toxicity in albino rat; format: organism-based; conditions: in vivo
Summary of the method: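 Male albino rats received injections of increasing doses. LD50 and LD90, the doses killing 50% and 90% of the animals, were calculated by the Austen and Brocklehurst method.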

Penicillium italicum = assay: Antimicrobial activity against Penicillium italicum at 1 to 5 ug/ml by agar well diffusion method; format: functional; summary of the method: as §1
Rattus norvegicus [4] = assay: Effect on circulating testosterone and dihydrotestosterone level in sc dosed Sprague-Dawley rat by radioimmunoassay relative to anastrozole; format: functional
Summary of the method: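 Serum testosterone and DHT were measured by RIA in ether extracts of serum (0.5 mL serum, 2 mL diethyl ether, 60 s shaking), without chromatography, in rats dosed at several levels. Relative potency is the ED50 of anastrozole divided by the ED50 of the test agent, where ED50 is the dose giving 50% of the pharmacological response.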

Compound | diameter of the inhibition zone (DIZ) (Staphylococcus aureus) | diameter of the inhibition zone (DIZ) (Bacillus subtilis) | diameter of the inhibition zone (DIZ) (Escherichia coli) | diameter of the inhibition zone (DIZ) (Pseudomonas aeruginosa) | diameter of the inhibition zone (DIZ) (Candida albicans) | diameter of the inhibition zone (DIZ) [1] | ED50 (Rattus norvegicus [2]) | diameter of the inhibition zone (DIZ) (Aspergillus fumigatus) | LD50 (Rattus norvegicus [3]) | LD90 (Rattus norvegicus [3]) | diameter of the inhibition zone (DIZ) (Penicillium italicum) | Ratio ED50 (Rattus norvegicus [4])
O=C(N[C@H](CO)[C@H](O)c1ccc([N+](=O)[O-])cc1)C(Cl)Cl [CHLORAMPHENICOL] | 0.6 cm | 1.1 cm | 0.6 cm | 1.1 cm |  |  |  |  |  |  |  | 
Cc1cc(=O)[nH]c(/C(=N/Nc2ccc([N+](=O)[O-])cc2)C(=O)c2ccc(Cl)cc2)n1 | 0.6 cm | 0 cm | 0.1 cm | 0 cm | 0 cm | 0 cm | 0.000478 mg/kg | 0 cm | 2.34523 mg/kg | 3.29098 mg/kg | 0 cm | 2.28
Cc1cc(=O)[nH]c(/C(=N/Nc2cccc(Cl)c2)C(=O)c2ccc(Cl)cc2)n1 | 0 cm | 0 cm | 0.1 cm | 0 cm | 0 cm | 0 cm | 0.000591 mg/kg | 0 cm | 2.13345 mg/kg | 2.98032 mg/kg | 0 cm | 1.844
Cc1cc(=O)[nH]c(/C(=N/Nc2cccc([N+](=O)[O-])c2)C(=O)c2ccc(Cl)cc2)n1 | 0.6 cm | 0.1 cm | 0.1 cm | 0 cm | 0 cm | 0 cm | 0.000188 mg/kg | 0 cm | 2.55348 mg/kg | 3.30012 mg/kg | 0 cm | 5.798
CCOC(=O)c1ccc(N/N=C(\C(=O)c2ccc(Cl)cc2)c2nc(C)cc(=O)[nH]2)cc1 | 0 cm | 0 cm | 0 cm | 0 cm | 0 cm | 0 cm | 0.000198 mg/kg | 0 cm | 2.34133 mg/kg | 3.21717 mg/kg | 0 cm | 5.505
CN(C/C=C/C#CC(C)(C)C)Cc1cccc2ccccc12 [TERBINAFINE] |  |  |  |  | 0.6 cm | 1.1 cm |  | 1.1 cm |  |  | 1.1 cm | 
Cc1cc(=O)[nH]c(/C(=N/Nc2ccc(Cl)cc2)C(=O)c2ccc(Cl)cc2)n1 | 0 cm | 0 cm | 0 cm | 0 cm | 0 cm | 0 cm | 0.000611 mg/kg | 0 cm | 2.34537 mg/kg | 3.12376 mg/kg | 0 cm | 1.784
CC(C)(C#N)c1cc(Cn2cncn2)cc(C(C)(C)C#N)c1 [ANASTROZOLE] |  |  |  |  |  |  |  |  |  |  |  | 1
Cc1cccc(N/N=C(\C(=O)c2ccc(Cl)cc2)c2nc(C)cc(=O)[nH]2)c1 | 0 cm | 0 cm | 0 cm | 0 cm | 0 cm | 0 cm | 0.000174 mg/kg | 0 cm | 2.555 mg/kg | 3.98654 mg/kg | 0 cm | 6.264
COc1ccc(N/N=C(\C(=O)c2ccc(Cl)cc2)c2nc(C)cc(=O)[nH]2)cc1 | 0 cm | 0 cm | 0 cm | 0 cm | 0 cm | 0 cm |  | 0 cm |  |  | 0 cm | 
